Experimental data reported in ChEMBL document CHEMBL4270576, “Discovery of a benzenesulfonamide-based dual inhibitor of microsomal prostaglandin E2 synthase-1 and 5-lipoxygenase that favorably modulates lipid mediator biosynthesis in inflammation” (Eur J Med Chem, 2018).
Calls of active or inactive are those of the source. The calls are words filed in the database; no cut-off is given here.

Tests used:
[1] = molecular target: T1, Cytosolic phospholipase A2 (Homo sapiens) (UniProt P47712); experiment: Inhibition of cPLA2alpha-mediated [3H]-arachidonic acid release in Ca2+ ionophore A23187-stimulated human neutrophils at 10 uM preincubated for 15 mins followed by Ca2+ ionophore A23187 stimulation measured after 5 mins by scintillation counting method
T1 sequence (whole entry): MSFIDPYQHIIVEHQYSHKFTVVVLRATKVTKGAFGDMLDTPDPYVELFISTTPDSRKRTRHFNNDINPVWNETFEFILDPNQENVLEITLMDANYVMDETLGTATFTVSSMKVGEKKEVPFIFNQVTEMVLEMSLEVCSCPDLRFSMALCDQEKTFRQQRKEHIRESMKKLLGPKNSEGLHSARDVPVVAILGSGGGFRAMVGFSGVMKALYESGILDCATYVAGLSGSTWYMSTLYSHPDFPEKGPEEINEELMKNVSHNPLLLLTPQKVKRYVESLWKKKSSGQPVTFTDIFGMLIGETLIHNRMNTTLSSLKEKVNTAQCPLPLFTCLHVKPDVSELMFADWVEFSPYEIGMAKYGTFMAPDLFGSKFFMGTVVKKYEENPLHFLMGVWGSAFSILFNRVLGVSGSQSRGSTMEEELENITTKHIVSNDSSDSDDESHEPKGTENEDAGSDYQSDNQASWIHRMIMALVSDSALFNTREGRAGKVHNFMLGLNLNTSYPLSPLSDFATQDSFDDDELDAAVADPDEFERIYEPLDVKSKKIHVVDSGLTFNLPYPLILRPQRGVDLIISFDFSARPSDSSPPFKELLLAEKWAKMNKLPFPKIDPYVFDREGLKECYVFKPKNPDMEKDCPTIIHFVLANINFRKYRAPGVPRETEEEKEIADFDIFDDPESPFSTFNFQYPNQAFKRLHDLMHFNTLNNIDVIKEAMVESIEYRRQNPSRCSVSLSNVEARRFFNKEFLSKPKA
Summary of the method: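 Neutrophils (1 × 10^7) labelled with 5 nM [3H]-AA for 120 min at 37 °C, washed with fatty-acid-free BSA buffer, pre-incubated 15 min at 37 °C with compound or 0.1% DMSO, then stimulated with 2.5 µM A23187 for 5 min. Released [3H]-AA in supernatant counted by liquid scintillation; n=3-4.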

[2] = molecular target: T2, Polyunsaturated fatty acid lipoxygenase ALOX15 (Homo sapiens) (UniProt P16050); experiment: Modulation of 15-LO-mediated 17-HDHA level in human M2 macrophages derived from IL4-polarized human monocyte derived macrophages at 3 uM preincubated for 15 mins followed by Escherichia coli (O6:K2:H1) challenge for 90 mins by LC-MS/MS analysis
T2 sequence (whole entry): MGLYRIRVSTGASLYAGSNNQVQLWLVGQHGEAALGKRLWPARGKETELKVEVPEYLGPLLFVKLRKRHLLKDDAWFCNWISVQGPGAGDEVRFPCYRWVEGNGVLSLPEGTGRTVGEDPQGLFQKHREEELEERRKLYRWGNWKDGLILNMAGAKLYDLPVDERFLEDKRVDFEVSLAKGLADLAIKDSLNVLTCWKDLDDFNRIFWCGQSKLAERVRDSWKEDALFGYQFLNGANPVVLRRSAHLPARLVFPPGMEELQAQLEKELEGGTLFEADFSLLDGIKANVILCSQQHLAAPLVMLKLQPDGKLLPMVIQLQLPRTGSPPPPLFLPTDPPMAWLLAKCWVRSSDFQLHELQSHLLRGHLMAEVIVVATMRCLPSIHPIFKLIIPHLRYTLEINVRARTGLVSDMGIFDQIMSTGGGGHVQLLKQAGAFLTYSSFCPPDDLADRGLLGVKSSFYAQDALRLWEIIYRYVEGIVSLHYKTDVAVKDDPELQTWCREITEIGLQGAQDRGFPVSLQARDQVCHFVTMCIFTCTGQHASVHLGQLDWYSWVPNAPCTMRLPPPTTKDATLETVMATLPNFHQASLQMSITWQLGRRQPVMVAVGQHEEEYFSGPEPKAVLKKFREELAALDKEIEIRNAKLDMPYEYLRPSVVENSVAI
Summary of the method: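 Monocytes differentiated 6 days with M-CSF (20 ng/ml), then polarized 48 h with IL-4 20 ng/ml (M2). Cells (2 × 10^6) in PBS/1 mM CaCl2 pre-incubated 15 min at 37 °C with 3 µM compound or 0.1% DMSO, then challenged with E. coli O6:K2:H1 (1:50) for 90 min. Lipid mediators extracted by SPE with deuterated internal standards and quantified by UPLC-MS/MS as % of vehicle.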

[3] = molecular target: Cyclooxygenase (Homo sapiens, UniProt P35354+P23219); experiment: Modulation of COX1/2-mediated TXB2 level in human M1 macrophages derived from LPS/IFNgamma-polarized human monocyte derived macrophages at 3 uM preincubated for 15 mins followed by Escherichia coli (O6:K2:H1) challenge for 90 mins by LC-MS/MS analysis; assay type: protein assay; conditions: 1.5 h
Summary of the method: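 Monocytes differentiated 6 days with GM-CSF (20 ng/ml) in RPMI/10% FCS, then polarized 48 h with LPS 100 ng/ml plus IFN-γ 20 ng/ml (M1). Cells (2 × 10^6) in PBS with 1 mM CaCl2 pre-incubated 15 min at 37 °C with 3 µM compound or 0.1% DMSO, then E. coli O6:K2:H1 (1:50) for 90 min. Methanol with deuterated standards added; SPE; UPLC-MS/MS; expressed as % of vehicle.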

inhibition [1]: inactive | Activity [2]: 124% | Activity [3]: 92%
Structure (SMILES): O=C(O)c1ccc(N(Cc2cccc(OCc3ccccc3)c2)S(=O)(=O)c2ccc(-c3ccccc3)cc2)cc1
